Reference: the M2OR odorant receptor database
Substitutions are numbered along the chain they refer to.

Legend:
Conditions in all cases: stereoisomer not certain
[1] = system: T1, OR4KH
T1 sequence (whole entry): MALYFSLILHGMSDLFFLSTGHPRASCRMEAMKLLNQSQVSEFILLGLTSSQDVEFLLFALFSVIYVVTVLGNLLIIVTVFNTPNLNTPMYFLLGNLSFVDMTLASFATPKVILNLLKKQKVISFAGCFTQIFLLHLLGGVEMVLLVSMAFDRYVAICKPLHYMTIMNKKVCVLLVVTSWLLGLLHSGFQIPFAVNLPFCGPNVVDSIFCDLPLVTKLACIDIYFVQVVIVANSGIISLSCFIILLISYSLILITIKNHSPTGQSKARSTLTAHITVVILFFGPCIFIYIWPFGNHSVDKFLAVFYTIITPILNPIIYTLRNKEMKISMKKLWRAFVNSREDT
Method in brief: (§1)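 Transient luciferase assays in mammalian cell lines were common, though methods varied by source. The values come from published papers and their supplementary material, with extra details from the original authors when needed. Responsive refers to a measured signal the original authors judged statistically different from baseline, and non-responsive (inactive) to the remainder.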

[2] = target: T2, OR4L1 (Homo sapiens) (UniProt Q8NH43)
T2 sequence (whole entry): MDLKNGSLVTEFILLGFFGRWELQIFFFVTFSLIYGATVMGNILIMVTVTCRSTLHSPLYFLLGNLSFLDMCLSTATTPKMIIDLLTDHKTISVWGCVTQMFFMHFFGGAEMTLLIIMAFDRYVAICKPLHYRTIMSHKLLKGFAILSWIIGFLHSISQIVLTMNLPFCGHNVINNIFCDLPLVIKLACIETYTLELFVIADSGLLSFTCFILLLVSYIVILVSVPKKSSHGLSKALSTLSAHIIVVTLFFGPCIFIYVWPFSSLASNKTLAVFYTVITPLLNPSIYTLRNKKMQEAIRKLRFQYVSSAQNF
Method in brief: as §1

[3] = system: T3, OR4L1
T3 sequence (whole entry): T2 sequence (whole entry) with R52S
Method in brief: as §1

[4] = target: T4, OR4M1 (Homo sapiens) (UniProt Q8NGD0)
T4 sequence (whole entry): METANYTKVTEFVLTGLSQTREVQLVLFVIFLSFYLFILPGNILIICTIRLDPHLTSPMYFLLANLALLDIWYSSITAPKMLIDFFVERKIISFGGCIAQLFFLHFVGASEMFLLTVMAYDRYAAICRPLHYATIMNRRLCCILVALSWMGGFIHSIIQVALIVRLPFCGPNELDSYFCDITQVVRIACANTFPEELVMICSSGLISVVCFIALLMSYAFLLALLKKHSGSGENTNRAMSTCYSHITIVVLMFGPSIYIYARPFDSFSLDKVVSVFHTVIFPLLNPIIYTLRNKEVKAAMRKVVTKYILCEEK
Method in brief: as §1

[5] = system: T5, OR4M1 H277N V279L L284H
T5 sequence (whole entry): T4 sequence (whole entry) with H277N, V279L, L284H
Method in brief: as §1

[6] = target: T6, OR4M2 (Homo sapiens) (UniProt Q8NGB6)
T6 sequence (whole entry): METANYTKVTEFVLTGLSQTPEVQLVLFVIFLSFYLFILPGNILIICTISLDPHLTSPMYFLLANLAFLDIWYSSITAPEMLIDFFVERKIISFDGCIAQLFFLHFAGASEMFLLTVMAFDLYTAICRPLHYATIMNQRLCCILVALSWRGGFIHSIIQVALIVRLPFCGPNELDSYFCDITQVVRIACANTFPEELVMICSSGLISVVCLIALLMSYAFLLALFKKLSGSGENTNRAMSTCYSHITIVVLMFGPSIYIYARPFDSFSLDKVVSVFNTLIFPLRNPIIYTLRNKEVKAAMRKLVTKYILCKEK
Method in brief: as §1

[7] = target: T7, OR4N2 (Homo sapiens) (UniProt Q8NGD1)
T7 sequence (whole entry): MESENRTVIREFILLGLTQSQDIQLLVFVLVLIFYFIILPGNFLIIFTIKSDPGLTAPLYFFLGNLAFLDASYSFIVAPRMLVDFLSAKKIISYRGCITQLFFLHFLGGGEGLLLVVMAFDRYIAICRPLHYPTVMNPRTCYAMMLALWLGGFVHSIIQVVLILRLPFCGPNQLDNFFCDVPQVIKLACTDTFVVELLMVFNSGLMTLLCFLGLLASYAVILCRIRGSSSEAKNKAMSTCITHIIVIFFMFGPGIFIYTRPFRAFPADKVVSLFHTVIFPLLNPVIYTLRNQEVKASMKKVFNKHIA
Method in brief: as §1

[8] = system: T8, OR4N2 A57V I76T
T8 sequence (whole entry): T7 sequence (whole entry) with A57V, I76T
Method in brief: as §1

[9] = system: T9, OR4N2 R260C F279L R290H
T9 sequence (whole entry): T7 sequence (whole entry) with R260C, F279L, R290H
Method in brief: as §1

[10] = target: OR4M2B (Homo sapiens) (UniProt A0A0X1KG70)
Method in brief: as §1

Measured: odorant receptor agonist call;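 also: active if original authors judged signal statistically different from baseline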

Chain of OR4M2B (Homo sapiens) (A0A0X1KG70 whole entry): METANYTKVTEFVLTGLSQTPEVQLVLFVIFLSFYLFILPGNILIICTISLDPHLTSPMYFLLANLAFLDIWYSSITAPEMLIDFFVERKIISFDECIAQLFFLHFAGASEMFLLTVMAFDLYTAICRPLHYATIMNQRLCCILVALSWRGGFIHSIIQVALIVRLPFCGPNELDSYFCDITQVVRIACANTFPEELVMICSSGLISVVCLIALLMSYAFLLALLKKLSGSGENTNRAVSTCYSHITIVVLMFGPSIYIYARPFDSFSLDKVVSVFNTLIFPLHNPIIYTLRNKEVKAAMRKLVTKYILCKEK

CCC1OC(C)=C(O)C1=O (configuration not stated)
not listed: [10]
inactive: all other assays above

CC1CCCCCCCCCCCCC(=O)C1 (configuration not stated)
inactive: [2] | [4] | [6] | [10] | [7]

CC1=C(O)C(=O)OC1C (configuration not stated)
not listed: [10]
inactive: all other assays above

O=c1ccc2ccccc2o1
inactive: [7]

CCCCCCC=CCCC=O
not listed: [1] | [10]
inactive: all other assays above

CC(=O)c1c(C)c([N+](=O)[O-])c(C(C)(C)C)c([N+](=O)[O-])c1C
inactive: [2] | [4] | [6] | [10] | [7]

CCCCC(S)C(C)CO (configuration not stated)
inactive: [2] | [4] | [6] | [7]

CC1=NC(C)C(C)S1 (configuration not stated)
not listed: [10]
inactive: all other assays above

CCCCCC(=O)C(C)C(C)=O (configuration not stated)
inactive: [2] | [4] | [6] | [7]

CCC(S)C(C)CO (configuration not stated)
inactive: [2] | [4] | [6] | [7]

Cc1cnc(C)c(C)n1
not listed: [10]
inactive: all other assays above

CCCC(S)CCOC(C)=O (configuration not stated)
not listed: [10]
inactive: all other assays above

CC(CO)CS (configuration not stated)
inactive: [2] | [4] | [6] | [7]

CCC1OC(=O)C(O)=C1C (configuration not stated)
not listed: [10]
inactive: all other assays above

CC1=C(O)C(=O)C(C)O1 (configuration not stated)
not listed: [10]
inactive: all other assays above

CCCCCC(S)C(C)CO (configuration not stated)
inactive: [2] | [4] | [6] | [7]
